Assay results from ChEMBL document CHEMBL5724801, “EUbOPEN Chemogenomics Library - Multiplex” (2024).
Where “and” joins values, the source holds several entries; their conditions need not be identical. Identical values can stand only once.

System: HEK-293T
Assay: Multiplex assay against HEK293T
Type: toxicity, cell-based
Settings: human
How it was run: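 At seeding, live cells were stained with Hoechst33342, BioTracker Green Microtubule Cytoskeleton Dye, MitoTracker Red and Annexin V Alexa Fluor 680. After compound addition they were imaged on a CQ1 microscope at 37°C and 5% CO2, and CellPathfinder machine-learning gating sorted them into Hoechst high-intensity objects or normal cells, with normal cells further split into healthy, pyknosed or fragmented nuclei and pyknosed cells into mitotic or apoptotic. Tubulin, mitochondrial-mass and membrane-permeability phenotypes are given as per cents of cells with healthy nuclei.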

[1] = 12 h, 1 µM, compound concentration 1 uM
[2] = 12 h, 10 µM, compound concentration 10 uM
[3] = 24 h, 1 µM, compound concentration 1 uM
[4] = 24 h, 10 µM, compound concentration 10 uM
[5] = 48 h, 1 µM, compound concentration 1 uM
[6] = 48 h, 10 µM, compound concentration 10 uM

## CCn1cnc2c(-c3ccc(F)c(-c4ccc(S(=O)(=O)CC)cc4OC)c3)cnnc21 [DARIGABAT]
[1]
  Population Apoptotic (%): 11.84% and 26.37%
  Population Fragmented Nuclei (%): 2.08% and 6.03%
  Population Healthy Nuclei (%): 45.14% and 15.52%
  Population Hoechst High Intensity Objects (%): 0.69% and 0%
  Population Membrane Permeable-Phenotype (%): 1.54% and 0%
  Population Mitochondria Different-Phenotype (%): 30.77% and 11.11%
  Population Mitotic Cells (%): 88.16% and 73.63%
  Population Normal (%): 99.31% and 100%
  Population Pyknosed Nuclei (%): 52.78% and 78.45%
  Population Tubulin-Different-Phenotype (%): 7.69% and 16.67%
  Total Cell Count: 290 and 116
[2]
  Population Apoptotic (%): 21.29% and 10%
  Population Fragmented Nuclei (%): 1.32% and 0.75%
  Population Hoechst High Intensity Objects (%): 0.44% and 0%
  Population Membrane Permeable-Phenotype (%): 0%
  Population Mitochondria Different-Phenotype (%): 28.57% and 46.15%
  Population Mitotic Cells (%): 78.71% and 90%
  Population Normal (%): 99.56% and 100%
  Population Pyknosed Nuclei (%): 67.98% and 89.55%
  Population Tubulin-Different-Phenotype (%): 40% and 69.23%
  Total Cell Count: 229 and 134
[3]
  Population Apoptotic (%): 18.67% and 32.22%
  Population Fragmented Nuclei (%): 2.2% and 5.36%
  Population Hoechst High Intensity Objects (%): 0.22% and 1.75%
  Population Membrane Permeable-Phenotype (%): 1.8% and 0%
  Population Mitochondria Different-Phenotype (%): 24.46% and 31.25%
  Population Mitotic Cells (%): 81.33% and 67.78%
  Population Normal (%): 99.78% and 98.25%
  Population Pyknosed Nuclei (%): 36.56% and 80.36%
  Population Tubulin-Different-Phenotype (%): 17.63% and 6.25%
[4]
  Population Apoptotic (%): 40.69% and 29.17%
  Population Fragmented Nuclei (%): 0.43% and 1.46%
  Population Hoechst High Intensity Objects (%): 0.86% and 0%
  Population Membrane Permeable-Phenotype (%): 0% and 6.67%
  Population Mitochondria Different-Phenotype (%): 61.9% and 46.67%
  Population Mitotic Cells (%): 59.31% and 70.83%
  Population Normal (%): 99.14% and 100%
  Population Pyknosed Nuclei (%): 63.04% and 87.59%
  Total Cell Count: 232 and 137
[5]
  Population Apoptotic (%): 12.68% and 27.16%
  Population Fragmented Nuclei (%): 3.42% and 2.05%
  Population Healthy Nuclei (%): 77.19% and 42.47%
  Population Hoechst High Intensity Objects (%): 0%
  Population Membrane Permeable-Phenotype (%): 3.54% and 1.61%
  Population Mitochondria Different-Phenotype (%): 36.28% and 61.29%
  Population Mitotic Cells (%): 87.32% and 72.84%
  Population Normal (%): 100%
  Population Pyknosed Nuclei (%): 19.4% and 55.48%
[6]
  Population Apoptotic (%): 55.34% and 39.62%
  Population Fragmented Nuclei (%): 1.71% and 3.1%
  Population Hoechst High Intensity Objects (%): 0.34% and 0%
  Population Membrane Permeable-Phenotype (%): 1.08% and 0%
  Population Mitochondria Different-Phenotype (%): 92.97% and 73.68%
  Population Mitotic Cells (%): 44.66% and 60.38%
  Population Normal (%): 99.66% and 100%
  Population Pyknosed Nuclei (%): 35.15% and 82.17%
  Total Cell Count: 294 and 129

## COc1ccc(Cl)cc1[C@]1(F)C(=O)Nc2cc(C(F)(F)F)ccc21 [FLINDOKALNER]
[1]
  Population Apoptotic (%): 8.33% and 8.73%
  Population Fragmented Nuclei (%): 2.3% and 5.16%
  Population Hoechst High Intensity Objects (%): 0%
  Population Membrane Permeable-Phenotype (%): 0.56% and 0%
  Population Mitochondria Different-Phenotype (%): 45.76% and 33.33%
  Population Mitotic Cells (%): 91.67% and 91.27%
  Population Normal (%): 100%
  Population Pyknosed Nuclei (%): 39.47% and 81.29%
  Total Cell Count: 304 and 155
[2]
  Population Apoptotic (%): 11.41% and 18.18%
  Population Fragmented Nuclei (%): 2.47% and 3.73%
  Population Hoechst High Intensity Objects (%): 0.54% and 0%
  Population Membrane Permeable-Phenotype (%): 0.48% and 0%
  Population Mitochondria Different-Phenotype (%): 38.16% and 26.32%
  Population Mitotic Cells (%): 88.59% and 81.82%
  Population Normal (%): 99.46% and 100%
  Population Pyknosed Nuclei (%): 40.82% and 82.09%
  Total Cell Count: 367 and 134
[3]
  Population Apoptotic (%): 16.18% and 15.32%
  Population Fragmented Nuclei (%): 1.01% and 6.17%
  Population Hoechst High Intensity Objects (%): 0%
  Population Membrane Permeable-Phenotype (%): 3.37% and 0%
  Population Mitochondria Different-Phenotype (%): 17.98% and 10.71%
  Population Mitotic Cells (%): 83.82% and 84.68%
  Population Normal (%): 100%
  Population Pyknosed Nuclei (%): 27.36% and 76.54%
  Population Tubulin-Different-Phenotype (%): 11.8% and 10.71%
[4]
  Population Apoptotic (%): 13.79% and 23.64%
  Population Fragmented Nuclei (%): 2.57% and 5.62%
  Population Healthy Nuclei (%): 68.77% and 25.62%
  Population Hoechst High Intensity Objects (%): 0.2% and 0%
  Population Membrane Permeable-Phenotype (%): 0.86% and 0%
  Population Mitochondria Different-Phenotype (%): 23.28% and 12.2%
  Population Mitotic Cells (%): 86.21% and 76.36%
  Population Normal (%): 99.8% and 100%
  Population Pyknosed Nuclei (%): 28.66% and 68.75%
[5]
  Population Fragmented Nuclei (%): 2.21% and 2.93%
  Population Healthy Nuclei (%): 85.07% and 54.63%
  Population Hoechst High Intensity Objects (%): 0%
  Population Membrane Permeable-Phenotype (%): 4.29% and 2.68%
  Population Mitochondria Different-Phenotype (%): 14.16% and 20.54%
  Population Mitotic Cells (%): 96% and 72.41%
  Population Normal (%): 100%
[6]
  Population Apoptotic (%): 9.02% and 19.67%
  Population Fragmented Nuclei (%): 2.19% and 4.66%
  Population Healthy Nuclei (%): 86.19% and 63.73%
  Population Hoechst High Intensity Objects (%): 0% and 0.52%
  Population Membrane Permeable-Phenotype (%): 7.07% and 1.63%
  Population Mitochondria Different-Phenotype (%): 21.1% and 21.95%
  Population Mitotic Cells (%): 90.98% and 80.33%
  Population Normal (%): 100% and 99.48%
  Population Pyknosed Nuclei (%): 11.62% and 31.61%
